Laboratory results from ChEMBL document CHEMBL4024760, “Specific Inhibition of Bacterial β-Glucuronidase by Pyrazolo[4,3-c]quinoline Derivatives via a pH-Dependent Manner To Suppress Chemotherapy-Induced Intestinal Toxicity” (J Med Chem, 2017).
Active and inactive are the calls of the source. The calls are words filed in the database; no cut-off is given here.

Assays:
[1] = system: Mus musculus; assay: Protection against CPT-11 induced intestinal toxicity in Balb/cJ mouse assessed as reduction in intestinal tissue damage at 3 mg/kg/day, po starting from 2 days before 50 mg/kg/day, ip CPT-11 administration for 10 consecutive days by hematoxylin and eosin staining based method; type: functional, organism-based
How it was run: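 Inhibitor given orally to BALB/cJ mice at 3 mg/kg/day in DDW (200 μL/day for controls), starting 2 days before CPT-11. CPT-11 50 mg/kg or saline given ip for 10 consecutive days. Jejunum, ileum and colon sections then H&E-stained and examined for villus and crypt destruction; 3–5 mice per group.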

[2] = system: Escherichia coli; assay: Inhibition of N-terminal His-tagged Escherichia coli beta-glucuronidase expressed in Escherichia coli BL21 (DE3) using pNPG as substrate at 10 uM at pH 5.5
How it was run: (§1)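 Purified E. coli βG assay at 10 μM compound, with PBS replaced by Na2HPO4 (0.2 M)/citric acid (0.1 M) buffer mixtures at each pH. Enzyme preincubated with compound 30 min at 37 °C, then pNPG added for 1 h; NaOH-quenched pNP read at 405 nm. Activity given relative to a 10% DMSO control at the same pH; n = 3.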

[3] = system: Escherichia coli; assay: Inhibition of intestinal Escherichia coli beta-glucuronidase in Balb/cJ mouse using FDGIcU as substrate at 3 mg/kg, po for 5 days measured on day 5 post last dose 120 mins after probe administration; type: organism-based
How it was run: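 BALB/cJ mice were gavaged with inhibitor at 3 mg/kg/day or DDW (200 μL) for 5 days. FDGlcU probe (500 μg/100 μL) given orally 30 min after the fifth dose. Intestinal fluorescein imaged in vivo 120 min after the probe (ex 490/em 525 nm) and quantified as average radiance; n = 6; two-tailed t test.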

[4] = system: Escherichia coli BL21(DE3); assay: Inhibition of beta-glucuronidase in Escherichia coli BL21 (DE3) using pNPG as substrate at 50 uM preincubated for 30 mins followed by substrate addition measured after 1 hr relative to control
How it was run: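 BL21(DE3) E. coli grown overnight and diluted to OD600 0.1 in LB. Cells treated with compound (50, 10 or 2 μM) for 30 min at 37 °C, then pNPG (40 mM stock) added for 1 h. Cells pelleted at 6000g; supernatant quenched with NaOH and read at OD405. Activity given as % of a 1% DMSO control.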

[5] = system: Escherichia coli; assay: Inhibition of N-terminal His-tagged Escherichia coli beta-glucuronidase expressed in Escherichia coli BL21 (DE3) assessed as residual activity using pNPG as substrate at 10 uM preincubated for 30 mins followed by substrate addition measured after 1 hr relative to control
How it was run: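 Purified E. coli βG (20 ng) preincubated with 10 μM compound for 30 min at 37 °C in PBS pH 7.5 with 10% DMSO and 0.05% BSA. pNPG (20 mM stock) then added for 1 h, quenched with 2 N NaOH, and read at OD405. Result given as % activity versus a 10% DMSO control; n = 3.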

[6] = system: Escherichia coli; assay: Inhibition of Escherichia coli beta-glucuronidase in Balb/cJ mouse feces using pNPG as substrate at 3 mg/kg, po for 5 days measured on day 5 post last dose after 1 hr; type: organism-based
How it was run: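 Mice gavaged with inhibitor at 3 mg/kg/day or DDW for 5 days. Fresh feces homogenized 1:9 w/v in assay buffer, mixed with assay buffer and 20 mM pNPG (stock), incubated 37 °C for 1 h, centrifuged, quenched with 2 N NaOH, and pNP read at OD405; n = 6; two-tailed t test.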

[7] = system: Escherichia coli; assay: Inhibition of N-terminal His-tagged Escherichia coli beta-glucuronidase expressed in Escherichia coli BL21 (DE3) using pNPG as substrate at 10 uM at pH 7.5; how it was run: as §1
[8] = system: CT26; assay: Effect on CPT-11 induced antitumor activity against mouse CT26 cells transplanted in Balb/cJ mouse assessed as reduction in tumor volume at 3 mg/kg/day administered via oral gavage for 18 days starting from 2 days before 50 mg/kg/day, ip CPT-11 dosing from day 2 measured every other day up to 18 days; type: functional, organism-based
How it was run: (§2)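 CT26 tumour-bearing BALB/c mice (cells inoculated day −8). Inhibitor given orally at 3 mg/kg/day in DDW (dosing solution 0.3 mg/mL) from day −2 onward. Daily ip CPT-11 50 mg/kg or saline from day 0. Tumour growth, body weight and diarrhea score (0 solid to 3 watery with severe perianal staining) recorded every other day; severity distribution on day 18. n = 6 mice/group; two-way ANOVA.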

[9] = Inhibition of N-terminal His-tagged Escherichia coli beta-glucuronidase expressed in Escherichia coli BL21 (DE3) using pNPG as substrate preincubated for 30 mins followed by substrate addition measured after 1 hr
How it was run: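 Purified E. coli βG (20 ng) preincubated 30 min at 37 °C with compound (0.64–10 000 nM) in PBS pH 7.5 containing 10% DMSO and 0.05% BSA. pNPG (20 mM stock) then added for 1 h, quenched with 2 N NaOH, and pNP read at 405 nm. IC50 derived from a four-parameter curve fit; SD of n = 3.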

[10] = system: Escherichia coli; assay: Toxicity against Escherichia coli BL21(DE3) assessed as effect on cell growth at 100 uM after 6 hrs
How it was run: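 BL21(DE3) E. coli (diluted to OD600 0.1 in LB after overnight growth) incubated with compound at a final 100 μM, shaking at 37 °C for 6 h. Growth measured by OD600; viability given as % of the untreated control.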

[11] = system: Mus musculus; assay: Protection against CPT-11 induced intestinal toxicity in Balb/cJ mouse transplanted with mouse CT26 cells assessed as reduction in diarrhea level at 3 mg/kg/day administered via oral gavage for 18 days starting from 2 days before 50 mg/kg/day, ip CPT-11 dosing from day 2 measured every other day up to 18 days; type: functional; parameters: scale not given: the % may be the effect or the level left; how it was run: as §2
[12] = system: Escherichia coli; assay: Inhibition of N-terminal His-tagged Escherichia coli beta-glucuronidase expressed in Escherichia coli BL21 (DE3) using pNPG as substrate at 10 uM at pH 6.5; how it was run: as §1
[13] = biological target: T1, beta-glucuronidase (Homo sapiens, UniProt P08236); assay: Inhibition of N-terminal His-tagged human beta-glucuronidase expressed in Escherichia coli BL21 (DE3) assessed as residual activity using pNPG as substrate at 10 uM preincubated for 30 mins followed by substrate addition measured after 1 hr relative to control; conditions: probe pNPG, read-out: Activity
T1 sequence (P08236 whole entry): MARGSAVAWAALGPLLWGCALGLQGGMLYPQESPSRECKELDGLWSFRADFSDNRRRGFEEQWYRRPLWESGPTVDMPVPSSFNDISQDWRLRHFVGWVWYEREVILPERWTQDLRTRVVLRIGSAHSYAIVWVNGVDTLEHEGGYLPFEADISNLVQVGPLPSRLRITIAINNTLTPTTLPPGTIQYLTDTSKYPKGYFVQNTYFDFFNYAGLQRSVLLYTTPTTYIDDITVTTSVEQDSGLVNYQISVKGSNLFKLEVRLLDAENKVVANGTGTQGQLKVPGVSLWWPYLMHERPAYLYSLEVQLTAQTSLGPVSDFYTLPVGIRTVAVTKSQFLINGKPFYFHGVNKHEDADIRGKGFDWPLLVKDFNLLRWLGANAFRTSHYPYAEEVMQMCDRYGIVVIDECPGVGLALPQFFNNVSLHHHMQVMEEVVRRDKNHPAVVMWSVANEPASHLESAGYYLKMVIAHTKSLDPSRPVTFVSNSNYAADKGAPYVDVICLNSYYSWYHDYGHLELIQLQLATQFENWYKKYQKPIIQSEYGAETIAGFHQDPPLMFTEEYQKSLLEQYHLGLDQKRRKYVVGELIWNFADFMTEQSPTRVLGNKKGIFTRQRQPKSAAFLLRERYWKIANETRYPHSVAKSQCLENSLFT

[14] = system: Escherichia coli; assay: Inhibition of N-terminal His-tagged Escherichia coli beta-glucuronidase expressed in Escherichia coli BL21 (DE3) using pNPG as substrate at 10 uM at pH 6.0; how it was run: as §1
[15] = system: Mus musculus; assay: Effect on systemic metabolism of CPT-11 in mouse CT26 cells transplanted Balb/cJ mouse assessed as effect on CPT-11-induced weight loss at 3 mg/kg/day administered via oral gavage for 18 days starting from 2 days before 50 mg/kg/day, ip CPT-11 dosing from day 2 measured every other day up to 18 days; type: functional, organism-based; how it was run: as §2

inhibition [2] [%] | inhibition [4] [%] | Activity [5] [%] | inhibition [7] [%] | IC50 [9] [nM] | inhibition [12] [%] | activity at 1 h, 10 µM [13] [%] | inhibition [14] [%] | Compound | Activity [1] | inhibition [3] [%] | inhibition [6] | Activity [8] | Activity [10] | Activity [11] [%] | Activity [15]
50 | > 80 | 5.59 | 90 | 136 | 90 | 101 | 80 | Nc1n[nH]c2c1c(Nc1ccc(F)cc1)nc1ccccc12 | Active | 75 | Active | inactive | Non-Toxic | 50 | inactive
– | > 80 | 4.78 | – | 37.3 | – | 100 | – | Cc1ccc(Nc2nc3ccccc3c3[nH]nc(N)c23)cc1 | – | 40 | Active | – | Non-Toxic | – | –
